# Measured values as given in ChEMBL document CHEMBL2401663, “(Biphenyl-4-yl)methylammonium chlorides: potent anticonvulsants that modulate Na+ currents” (J Med Chem, 2013).
# Calls of active or inactive are those of the source. No cut-off for these calls is given here.
# Legend:
# [1] = Toxicity in po dosed albino Sprague-Dawley rat assessed as behavioral toxicity after 0.25 to 4 hrs; assay type: organism-based; details: in vivo
# Summary of the method: (§1)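 Male albino Sprague-Dawley rats dosed ip or orally, scored for behavioral toxicity (neurological impairment). TD50 is in mg/kg, taken at the time of peak effect.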
# Rattus norvegicus [2] = assay: Anticonvulsant activity against po dosed albino Sprague-Dawley rat after 0.25 to 4 hrs by maximal electroshock seizure test; assay type: functional
# Summary of the method: (§2)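 Male albino Sprague-Dawley rats dosed ip or orally under the NIH Anticonvulsant Screening Program, tested by maximal electroshock seizure.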
# [3] = Toxicity in ip dosed albino Sprague-Dawley rat assessed as behavioral toxicity after 0.25 to 4 hrs; assay type: organism-based; details: in vivo; summary of the method: as §1
# Rattus norvegicus [4] = assay: Anticonvulsant activity against ip dosed albino Sprague-Dawley rat after 0.25 to 2 hrs by maximal electroshock seizure test; assay type: functional; summary of the method: as §2
# Mus musculus [5] = assay: Toxicity in ip dosed albino CF1 mouse after […] by rotorod test; assay type: organism-based; details: in vivo
# Mus musculus [6] = assay: Anticonvulsant activity against ip dosed albino CF1 mouse after […] by subcutaneous pentylenetetrazol test; assay type: functional
# Mus musculus [7] = assay: Anticonvulsant activity against ip dosed albino CF1 mouse after 0.25 to 1 hr by 6 Hz psychomotor seizure test; assay type: functional
# Mus musculus [8] = assay: Anticonvulsant activity against ip dosed albino CF1 mouse after […] by maximal electroshock seizure test; assay type: functional
# [9] = Inhibition of Na+ channel in mouse CAD cells assessed as slow inactivation by whole cell voltage clamp technique; assay type: cell-based
# Summary of the method: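 CAD cells (Ham's F12/EMEM, 8% FBS, 37 °C, 5% CO2) by whole-cell voltage clamp at room temperature. Na+ channel slow inactivation measured at −50 mV; IC50 is the concentration at which half of the channels reach a slow-inactivated state.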
# [10] = Toxicity in po dosed albino Sprague-Dawley rat assessed as behavioral toxicity; assay type: organism-based; details: in vivo
# Summary of the method: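 Neurological impairment was scored as behavioral toxicity in male albino Sprague-Dawley rats dosed orally, NIH Anticonvulsant Screening Program. The median impairing dose (TD50, mg/kg) was taken at the time of peak effect.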
# Rattus norvegicus [11] = organism: Rattus norvegicus; assay: Inhibition of Na+ channel in rat embryonic cortical neurons assessed as frequency-dependent inactivation at 20 uM by whole cell voltage clamp technique relative to control
# Rattus norvegicus [12] = organism: Rattus norvegicus; assay: Inhibition of Na+ channel in rat embryonic cortical neurons assessed as fast inactivation at 20 uM by whole cell voltage clamp technique (reference value: -53.9 +/- 1.2 mV)
# Summary of the method: (§3)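 Embryonic day 19 rat cortical neurons by whole-cell voltage clamp at room temperature, with protocols mostly as for CAD cells. 20 μM compared with 0.1% DMSO. Activation from 15-ms pulses, −70 to +80 mV; conductance G = I/(Vm − Vrev); Boltzmann fits giving V1/2 and k. Mean ± SEM; ANOVA with post-hoc test.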
# Rattus norvegicus [13] = organism: Rattus norvegicus; assay: Inhibition of Na+ channel in rat embryonic cortical neurons assessed as steady state activation at 20 uM by whole cell voltage clamp technique relative to control; summary of the method: as §3
# Rattus norvegicus [14] = organism: Rattus norvegicus; assay: Inhibition of Na+ channel in rat embryonic cortical neurons assessed as slow inactivation at 20 uM by whole cell voltage clamp technique; summary of the method: as §3
# CAD [15] = assay: Inhibition of Na+ channel in mouse CAD cells assessed as frequency-dependent inactivation at 10 uM by whole cell voltage clamp technique relative to control; assay type: cell-based
# Summary of the method: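 Frequency (use)-dependent inhibition of Na+ currents in CAD cells by whole-cell voltage clamp at room temperature. Current trend and amplitude at 10 μM compared with control.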
# CAD [16] = assay: Inhibition of Na+ channel in mouse CAD cells assessed as fast inactivation by whole cell voltage clamp technique; assay type: cell-based
# Summary of the method: (§4)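 Steady-state fast inactivation in CAD cells by whole-cell voltage clamp at room temperature. Cells held at −80 mV, given 500-ms prepulses from −120 to −10 mV in 10-mV steps, then a 20-ms step to 0 mV. Curves fitted with a single Boltzmann; V1/2 shift compared with 0.1% DMSO by ANOVA and Dunnett's test. Mean ± SEM.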
# CAD [17] = assay: Inhibition of Na+ channel in mouse CAD cells assessed as hyperpolarizing shift at 30 uM by whole cell voltage clamp technique (reference value: -71.6 +/- 0.6 mV); assay type: cell-based; summary of the method: as §4
# CAD [18] = assay: Inhibition of Na+ channel in mouse CAD cells assessed as hyperpolarizing shift at 1 uM by whole cell voltage clamp technique (reference value: -71.6 +/- 0.6 mV); assay type: cell-based; summary of the method: as §4
# Rattus norvegicus [19] = organism: Rattus norvegicus; assay: Protective index, ratio of TD50 for albino Sprague-Dawley rat to ED50 for albino Sprague-Dawley rat; assay type: functional
# Summary of the method: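 Protective index is TD50/ED50, both from orally dosed male Sprague-Dawley rats. TD50 is for behavioral toxicity and ED50 is for maximal electroshock seizure.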
# Rattus norvegicus [20] = assay: Anticonvulsant activity against po dosed albino Sprague-Dawley rat after 2 hrs by maximal electroshock seizure test; assay type: functional; summary of the method: as §2
# Rattus norvegicus [21] = assay: Toxicity in ip dosed albino Sprague-Dawley rat assessed as behavioral toxicity after 2 hrs; assay type: organism-based; details: in vivo; summary of the method: as §1
# Rattus norvegicus [22] = assay: Anticonvulsant activity against ip dosed albino Sprague-Dawley rat after 2 hrs by maximal electroshock seizure test; assay type: functional; summary of the method: as §2
# Mus musculus [23] = assay: Toxicity in ip dosed albino CF1 mouse after 6 hrs by rotorod test; assay type: organism-based; details: in vivo
# Mus musculus [24] = assay: Anticonvulsant activity against ip dosed albino CF1 mouse after 4 hrs by subcutaneous pentylenetetrazol test; assay type: functional; details: albino CF1, 4 h
# Mus musculus [25] = assay: Anticonvulsant activity against ip dosed albino CF1 mouse after 1 hr by 6 Hz psychomotor seizure test; assay type: functional
# Mus musculus [26] = assay: Anticonvulsant activity against ip dosed albino CF1 mouse after 0.5 hrs by maximal electroshock seizure test; assay type: functional
# Rattus norvegicus [27] = assay: Anticonvulsant activity against ip dosed albino Sprague-Dawley rat after 0.25 to 4 hrs by maximal electroshock seizure test; assay type: functional; summary of the method: as §2
# [28] = Toxicity in ip dosed albino CF1 mouse after 0.25 to 4 hrs by rotorod test; assay type: organism-based; details: in vivo
# Mus musculus [29] = assay: Anticonvulsant activity against ip dosed albino CF1 mouse after 0.5 to 4 hrs by subcutaneous pentylenetetrazol test; assay type: functional
# [30] = Toxicity in ip dosed albino Sprague-Dawley rat assessed as behavioral toxicity after 0.25 to 0.5 hrs; assay type: organism-based; details: in vivo; summary of the method: as §1
# Rattus norvegicus [31] = assay: Anticonvulsant activity against ip dosed albino Sprague-Dawley rat after 0.25 to 0.5 hrs by maximal electroshock seizure test; assay type: functional; summary of the method: as §2
# Mus musculus [32] = assay: Anticonvulsant activity against ip dosed albino CF1 mouse after 0.25 to 2 hrs by subcutaneous pentylenetetrazol test; assay type: functional
# Mus musculus [33] = assay: Anticonvulsant activity against ip dosed albino CF1 mouse after 0.5 to 4 hrs by 6 Hz psychomotor seizure test; assay type: functional
# Mus musculus [34] = assay: Anticonvulsant activity against ip dosed albino CF1 mouse after 0.25 to 1 hr by maximal electroshock seizure test; assay type: functional
# Mus musculus [35] = assay: Toxicity in ip dosed albino CF1 mouse after 0.5 to 2 hrs by rotorod test; assay type: organism-based; details: in vivo
# Mus musculus [36] = assay: Anticonvulsant activity against ip dosed albino CF1 mouse after 0.5 to 2 hrs by 6 Hz psychomotor seizure test; assay type: functional
# Rattus norvegicus [37] = assay: Anticonvulsant activity against po dosed albino Sprague-Dawley rat […] by maximal electroshock seizure test; assay type: functional; summary of the method: as §2
# Mus musculus [38] = assay: Anticonvulsant activity against ip dosed albino CF1 mouse after 0.25 to 4 hrs by subcutaneous pentylenetetrazol test; assay type: functional
# Mus musculus [39] = assay: Anticonvulsant activity against ip dosed albino CF1 mouse after 1 to 4 hrs by 6 Hz psychomotor seizure test; assay type: functional
# Mus musculus [40] = assay: Anticonvulsant activity against ip dosed albino CF1 mouse after 0.25 to 4 hrs by maximal electroshock seizure test; assay type: functional
smiles,measurement,setting,value
Cl.NCc1ccc(-c2ccccc2OC(F)(F)F)cc1,TD50,[1],> 30 mg/kg
same,ED50,Rattus norvegicus [2],> 30 mg/kg
same,TD50,[3],> 30 mg/kg
same,ED50,Rattus norvegicus [4],< 30 mg/kg
same,TD50,Mus musculus [5],72 mg/kg
same,ED50,Mus musculus [6],> 120 mg/kg
same,ED50,Mus musculus [7],< 50 mg/kg
same,ED50,Mus musculus [8],40 mg/kg
COC[C@@H](NC(C)=O)C(=O)NCc1ccccc1 [LACOSAMIDE],IC50,[9],85 µM
same,TD50,[10],> 500 mg/kg
Cl.NCc1ccc(-c2cccc(OC(F)(F)F)c2)cc1,inhibition,Rattus norvegicus [11],inactive
same,V1/2,Rattus norvegicus [12],-69.6 mV
same,inhibition,Rattus norvegicus [13],inactive
same,inhibition,Rattus norvegicus [14],Active
same,inhibition,CAD [15],inactive
same,inhibition,CAD [16],inactive
same,V1/2,CAD [17],26.5 mV
same,V1/2,CAD [18],11.2 mV
same,Ratio TD50/ED50,Rattus norvegicus [19],>57
same,IC50,[9],2.7 µM
same,TD50,[1],> 500 mg/kg
same,ED50,Rattus norvegicus [20],8.7 mg/kg
same,TD50,Rattus norvegicus [21],72 mg/kg
same,ED50,Rattus norvegicus [22],16 mg/kg
same,TD50,Mus musculus [23],81 mg/kg
same,ED50,Mus musculus [24],81 mg/kg
same,ED50,Mus musculus [25],43 mg/kg
same,ED50,Mus musculus [26],25 mg/kg
COc1cccc(-c2ccc(CN)cc2)c1.Cl,TD50,[1],> 30 mg/kg
same,ED50,Rattus norvegicus [2],> 30 mg/kg
same,TD50,[3],> 30 mg/kg
same,ED50,Rattus norvegicus [27],> 30 mg/kg
same,TD50,[28],> 100 mg/kg
same,ED50,Mus musculus [29],> 100 mg/kg
same,ED50,Mus musculus [25],100 mg/kg
same,ED50,Mus musculus [8],< 100 mg/kg
Cl.NCc1ccc(-c2cccc(Cl)c2)cc1,TD50,[1],> 30 mg/kg
same,ED50,Rattus norvegicus [2],> 30 mg/kg
same,TD50,[30],65 mg/kg
same,ED50,Rattus norvegicus [31],65 mg/kg
same,TD50,[28],> 100 mg/kg
same,ED50,Mus musculus [32],< 100 mg/kg
same,ED50,Mus musculus [33],< 100 mg/kg
same,ED50,Mus musculus [34],< 100 mg/kg
COC(=O)c1cccc(-c2ccc(CN)cc2)c1.Cl,TD50,[1],> 30 mg/kg
same,ED50,Rattus norvegicus [2],> 30 mg/kg
same,TD50,[3],> 30 mg/kg
same,ED50,Rattus norvegicus [27],> 30 mg/kg
same,TD50,Mus musculus [35],100 mg/kg
same,ED50,Mus musculus [36],> 300 mg/kg
same,ED50,Mus musculus [26],100 mg/kg
O=C1NC(=O)C(c2ccccc2)(c2ccccc2)N1 [PHENYTOIN],ED50,Rattus norvegicus [37],30 mg/kg
Cl.NCc1ccc(-c2ccc(Cl)cc2)cc1,TD50,[1],> 30 mg/kg
same,ED50,Rattus norvegicus [2],> 30 mg/kg
same,TD50,[3],> 30 mg/kg
same,ED50,Rattus norvegicus [27],> 30 mg/kg
same,TD50,[28],> 50 mg/kg
same,ED50,Mus musculus [38],> 50 mg/kg
same,ED50,Mus musculus [39],< 100 mg/kg
same,ED50,Mus musculus [40],> 50 mg/kg
